Assay results gathered from unrelated publications.
Each line is one published result; the experiments were not run side by side. pIC50: −log10 of the molar value.
Effect on: enzyme activity
Action: inhibitor
PARP10: Protein mono-ADP-ribosyltransferase PARP10 (PARP10, Homo sapiens, UniProt Q53GL7)
HDAC8: Histone deacetylase 8 (HDAC8, Homo sapiens, UniProt Q9BY41)
HDAC1: Histone deacetylase 1 (HDAC1, Homo sapiens, UniProt Q13547)
Seed linoleate 13S-lipoxygenase-1: Seed linoleate 13S-lipoxygenase-1 (Glycine max, UniProt P08170)

| SMILES | target | method | setting | pIC50 |
| --- | --- | --- | --- | --- |
| c1c(N2CCCC2)nc(N2CCCC2)nc1N1CCNCC1 | Caspase-5 (CASP5, Homo sapiens, UniProt P51878) |  | with preincubation | 6.86 |
| O=C1CC[C@H](N2Cc3cc(N4CCN(CC5CCN(c6ccc([C@@H]7c8ccc(O)cc8CC[C@@H]7c7ccccc7)cc6)CC5)CC4)ccc3C2=O)C(=O)N1 | ATP-dependent translocase ABCB1 (ABCB1, Homo sapiens, UniProt P08183) |  |  | 6.05 |
| O=c1[nH]c2c(nnn2Cc2c(F)c(F)c(F)c(F)c2F)c2ccc(F)cc12 | PARP10 |  |  | < 5.00 |
| Cc1ccc(S(=O)(=O)[N](Nc2ccc([N+](=O)[O-])cc2[N+](=O)[O-])[Sn]([Cl])[Cl])cc1 | Polyunsaturated fatty acid 5-lipoxygenase (ALOX5, Homo sapiens, UniProt P09917) |  |  | 5.82 |
| COc1ccc(Nc2ncnc3c2ncn3Cc2ccc(C(=O)NO)cc2)cc1 | HDAC8 |  |  | 6.95 |
| COc1ccc(N(Cc2nc(-c3cccc(Cl)c3)cs2)C(=O)CCCCCC(=O)NO)cc1 | HDAC1 |  |  | 8.31 |
| O=C(NO)c1ccc(Cn2cnc3c(Nc4cccc([N+](=O)[O-])c4)ncnc32)cc1 | HDAC8 |  |  | 6.93 |
| Nc1cnccc1Nc1ccc(Cl)c(Cl)c1 | Uracil-DNA glycosylase (UNG, Homo sapiens, UniProt P13051) |  |  | < 4.00 |
| NC/C(=C\F)COc1cccc(Cn2c(=S)[nH]c(=O)c3[nH]cnc32)c1 | Protein-lysine 6-oxidase (Homo sapiens, UniProt P28300) |  |  | < 4.52 |
| COc1ccc(N(Cc2csc(-c3ccc(Cl)cc3)n2)C(=O)CCCCCC(=O)NO)cc1 | HDAC1 |  |  | 9.00 |
| C=C(C)[C@@H]1CC[C@]2(C)CC[C@]3(C)[C@H](CC[C@@H]4[C@@]5(C)CC[C@H](O)C(C)(C)[C@@H]5CC[C@]43C)[C@@H]12 | Seed linoleate 13S-lipoxygenase-1 |  |  | 3.96 |
| COc1cccc(Cn2nnc3c4ccc(F)cc4c(=O)[nH]c32)c1 | PARP10 |  |  | 5.78 |
| O=c1cc(-c2ccccc2)oc2cc(O)c(O)c(O)c12 | Seed linoleate 13S-lipoxygenase-1 |  |  | 5.20 |
| COc1ccc(N(Cc2nc(-c3ccc(F)cc3)cs2)C(=O)CCCCCC(=O)NO)cc1 | HDAC1 |  |  | 9.05 |
| CCCCCn1nnc2c3ccccc3c(=O)[nH]c21 | PARP10 |  |  | 6.74 |
| COc1ccc(N(Cc2nc(-c3ccccc3)cs2)C(=O)CCCCCC(=O)NO)cc1 | HDAC1 |  |  | 8.80 |
| O=C(NO)c1ccc(Cn2cnc3c(Nc4ccc(Cl)cc4)ncnc32)cc1 | HDAC1 | fluorescence |  | 6.78 |
| CCCOc1ccc(N(Cc2nc(-c3ccccc3)cs2)C(=O)CCCCCC(=O)NO)cc1 | HDAC1 |  |  | 8.66 |
| Cc1ccc(Cn2cc(-c3ccccc3C(N)=O)nn2)cc1 | PARP10 |  |  | < 5.00 |
| c1ccc2c(-c3cnn4cc(-c5ccc(N6CCNCC6)cc5)cnc34)ccnc2c1 | TGF-beta receptor type-2 (TGFBR2, Homo sapiens, UniProt P37173) |  |  | 7.05 |
| CCCCn1c(=O)c2cc(F)ccc2c2nnn(Cc3ccc(C)cc3)c21 | PARP10 |  |  | < 5.00 |
| COc1ccc(N(Cc2csc(-c3ccccc3Cl)n2)C(=O)CCCCCC(=O)NO)cc1 | HDAC1 |  |  | 8.68 |
| O=c1[nH]c2c(nnn2-c2ccc(Br)cc2)c2ccccc12 | PARP10 |  |  | < 5.00 |
| O=C(NO)c1ccc(Cn2cnc3c(Nc4ccc(F)c(Cl)c4)ncnc32)cc1 | HDAC1 | fluorescence |  | 6.47 |
| COc1cccc(Cn2nnc3c4ccccc4c(=O)[nH]c32)c1 | PARP10 |  |  | 6.66 |
| COc1ccc(N(Cc2nc(-c3ccc(Cl)cc3)cs2)C(=O)CCCCCC(=O)NO)cc1 | HDAC1 |  |  | 8.77 |
